The values below come from ChEMBL document CHEMBL1143402 (PLoS Med, 2006).

Holding throughout (type): ADME, organism-based
Data set [1] has as its system Mycobacterium tuberculosis variant bovis. The data set is described as follows: Drug metabolism in Mycobacterium bovis BCG Tokyo assessed as cell supernatant [14C]OPC-67683 metabolite level after 48 hrs by scintillation counting. The gist of the method: (§1)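 ^14C-labelled drug (0.5 mg/ml stock) added 15 µl to 585 µl 7H9/TN-ADC culture, incubated 48 h. Acetonitrile (2 volumes) added, then centrifuged. Supernatant counted by scintillation; pellet dissolved in 2 M NaOH, 1 h at 60 °C, then counted. DPM expressed relative to broth control supernatant.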

Data set [2] shares this test system. The data set is described as follows: Drug metabolism in OPC-67683 resistant Mycobacterium bovis BCG Tokyo assessed as cell supernatant [14C]OPC-67683 metabolite level after 48 hrs by scintillation counting. Summed up:
as §1

The test system is the same in data set [3]. Put plainly: Drug metabolism in Mycobacterium bovis BCG Tokyo assessed as cell pellet [14C]OPC-67683 metabolite level after 48 hrs by scintillation counting. The gist of the method: as §1

SMILES strings stand for the structures.

For the compound `C[C@]1(COc2ccc(N3CCC(Oc4ccc(OC(F)(F)F)cc4)CC3)cc2)Cn2cc([N+](=O)[O-])nc2O1`, the Activity in data set [1] is recorded as 82%; in data set [2], 105%; in data set [3], 22%.
